Results: ChEMBL document CHEMBL3046367, “Potent and specific bactericidal effect of juglone (5-hydroxy-1,4-naphthoquinone) on the fire blight pathogen Erwinia amylovora” (J Agric Food Chem, 2012)
Values after ≈ are worked out from the molar mass of the structure shown. Active and inactive are the calls of the source. The calls are words filed in the database; no cut-off is given here.

Assays:
Erwinia amylovora [1] = test: Bactericidal activity against Erwinia amylovora 295/93 assessed as growth inhibition in King's B full medium measured at pH 7.2 after overnight incubation by suspension culture assay; format: functional
Outline: (§1)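 Growth inhibition in suspension culture in King's B medium (peptone, K2HPO4, MgSO4, glycerol; pH 7.2). Overnight culture diluted to OD600 0.2, compound added from stocks in ethanol or DMSO (up to 5% v/v) beside solvent controls; 28 °C, 200 rpm; OD600 read at 0–8 h every 2 h and at 15 or 24 h. MIC = lowest concentration giving complete growth inhibition after overnight incubation; at least triplicate.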

Erwinia amylovora [2] = test: Bactericidal activity against Erwinia amylovora 295/93 assessed as growth inhibition applied as spray solution; format: functional, organism-based
Erwinia amylovora [3] = test: Bactericidal activity against Erwinia amylovora 295/93 assessed as colony growth inhibition at 25 uM at pH 4.5 by plating assay in presence of 0.5 mg/l mushroom tyrosinase; format: functional, organism-based
[4] = Activity of Agaricus bisporus (mushroom) tyrosinase assessed as drug oxidation by photometric analysis; format: ADME
Erwinia amylovora [5] = test: Bactericidal activity against Erwinia amylovora 295/93 assessed as colony growth inhibition at 25 uM at pH 7.2 by plating assay in presence of 0.5 mg/l mushroom tyrosinase; format: functional, organism-based
Erwinia amylovora [6] = test: Bactericidal activity against Erwinia amylovora 295/93 assessed as growth inhibition at 10 uM preincubated for 1 hr with visible light by suspension culture assay; format: functional, organism-based
Outline: (§2)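 1 mM stock in ethanol exposed for 1 h to bright sunlight (UV plus visible) or to sunlight behind a UV-blocking glass screen; dark-kept solution as control. Added at nominal 10 μM to growing E. amylovora suspension cultures; growth followed by OD600.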

Erwinia amylovora [7] = test: Bactericidal activity against Erwinia amylovora 295/93 assessed as growth inhibition at 10 uM preincubated for 1 hr with UV/visible light by suspension culture assay; format: functional, organism-based; outline: as §2
Erwinia amylovora [8] = test: Bactericidal activity against mixture of two strains of Erwinia amylovora 295/93 and 763 inoculated in Malus x domestica cv. Gala flowers assessed as prevention of infection at 0.01 mM applied two times at 2 hr after bacterial exposure measured after 8 to 10 days by In vitro flower inoculation assay; format: functional, 295/93/763
Outline: (§3)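 Gala flowers (balloon stage, from greenhouse-forced potted trees) opened on 10% sucrose at 28 °C for 24 h, in series of 20. Each inoculated with 1 μL of a 1×10^7 CFU/mL mix of strains 295/93 and 763 on the styles. After 2 h, sprayed twice with 150 μL; water as negative control. Kept at 70% humidity and 22 °C, with a water-plus-fungicide spray at day 2. Infected flowers per series scored at 8–10 days; assay valid only if water controls reached ≥50% infection.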

Erwinia amylovora [9] = test: Bactericidal activity against 2x10^8 CFU/mL Erwinia amylovora 295/93 cells assessed as late restarting of growth from surviving cells at <10 uM by suspension culture assay; format: functional, organism-based
Erwinia amylovora [10] = test: Bactericidal activity against Erwinia amylovora 295/93 at 10 uM after 30 min; format: functional, organism-based
Outline: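 Bactericidal versus bacteriostatic test: about 10^5 E. amylovora cells in suspension culture exposed to 10 μM for 30 min, then plated on King's B medium to check for surviving colonies.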

Escherichia coli = test: Bactericidal activity against Escherichia coli assessed as growth inhibition at pH 7.2 by suspension culture assay; format: functional; outline: as §1
Pseudomonas fluorescens = test: Bactericidal activity against Pseudomonas fluorescens A506 assessed as growth inhibition at pH 7.2 by suspension culture assay; format: functional; outline: as §1
Bacillus subtilis = test: Bactericidal activity against Bacillus subtilis NCTC 10315 assessed as growth inhibition at pH 7.2 by suspension culture assay; format: functional; outline: as §1
[11] = test system: Pectobacterium carotovorum; test: Bactericidal activity against Pectobacterium carotovorum NCPB 312 assessed as growth inhibition at pH 7.2 by suspension culture assay; format: functional; outline: as §1
Erwinia piriflorinigrans = test: Bactericidal activity against Erwinia piriflorinigrans 5888 assessed as growth inhibition at pH 7.2 by suspension culture assay; format: functional; outline: as §1
Pantoea agglomerans = test: Bactericidal activity against Pantoea agglomerans 599 assessed as growth inhibition at pH 7.2 by suspension culture assay; format: functional; outline: as §1
Erwinia billingiae = test: Bactericidal activity against Erwinia billingiae 6830 assessed as growth inhibition at pH 7.2 by suspension culture assay; format: functional; outline: as §1
Erwinia amylovora [12] = test: Bactericidal activity against Erwinia amylovora 385R assessed as growth inhibition at pH 7.2 by suspension culture assay; format: functional; outline: as §1
Erwinia amylovora [13] = test: Bactericidal activity against Erwinia amylovora 363 assessed as growth inhibition at pH 7.2 by suspension culture assay; format: functional; outline: as §1
Erwinia amylovora [14] = test: Bactericidal activity against Erwinia amylovora 237R assessed as growth inhibition at pH 7.2 by suspension culture assay; format: functional; outline: as §1
Erwinia amylovora [15] = test: Bactericidal activity against Erwinia amylovora 295/93 assessed as inhibition of bacterial growth under infection conditions in hrp gene expression inducing medium at pH 7.0 after overnight incubation by suspension culture assay; format: functional
Outline: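 E. amylovora 295/93 started at OD600 0.2, 28 °C with shaking, OD600 followed. MIC = lowest concentration completely inhibiting growth after overnight incubation, beside solvent controls.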

Erwinia amylovora [16] = test: Bactericidal activity against Erwinia amylovora 295/93 assessed as growth inhibition at pH 4.5 after overnight incubation by suspension culture assay; format: functional
Outline: (§4)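 E. amylovora 295/93 grown in King's B medium brought to pH values between 4 and 8 with 1 M HCl or NaOH before sterilisation. Culture set to OD600 0.2, 28 °C, 200 rpm, OD600 monitored over time; solvent controls run in parallel.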

Erwinia amylovora [17] = test: Bactericidal activity against Erwinia amylovora 295/93 assessed as growth inhibition at 2.5 uM at pH 4.0 to 8.0 by suspension culture assay; format: functional, organism-based; outline: as §4
Erwinia tasmaniensis = test: Bactericidal activity against Erwinia tasmaniensis 37/10 assessed as growth inhibition at pH 7.2 by suspension culture assay; format: functional; outline: as §1
Erwinia pyrifoliae = test: Bactericidal activity against Erwinia pyrifoliae 4171 assessed as growth inhibition at pH 7.2 by suspension culture assay; format: functional; outline: as §1
Erwinia amylovora [18] = test: Bactericidal activity against Erwinia amylovora 894 assessed as growth inhibition at pH 7.2 by suspension culture assay; format: functional; outline: as §1
Erwinia amylovora [19] = test: Bactericidal activity against Erwinia amylovora 893 assessed as growth inhibition at pH 7.2 by suspension culture assay; format: functional; outline: as §1
Erwinia amylovora [20] = test: Bactericidal activity against Erwinia amylovora 872 assessed as growth inhibition at pH 7.2 by suspension culture assay; format: functional; outline: as §1
Erwinia amylovora [21] = test: Bactericidal activity against Erwinia amylovora 871 assessed as growth inhibition at pH 7.2 by suspension culture assay; format: functional; outline: as §1
Erwinia amylovora [22] = test: Bactericidal activity against Erwinia amylovora 846 assessed as growth inhibition at pH 7.2 by suspension culture assay; format: functional; outline: as §1
Erwinia amylovora [23] = test: Bactericidal activity against Erwinia amylovora 797 assessed as growth inhibition at pH 7.2 by suspension culture assay; format: functional; outline: as §1
Erwinia amylovora [24] = test: Bactericidal activity against Erwinia amylovora 793 assessed as growth inhibition at pH 7.2 by suspension culture assay; format: functional; outline: as §1
Erwinia amylovora [25] = test: Bactericidal activity against Erwinia amylovora 792 assessed as growth inhibition at pH 7.2 by suspension culture assay; format: functional; outline: as §1
Erwinia amylovora [26] = test: Bactericidal activity against Erwinia amylovora 782 assessed as growth inhibition at pH 7.2 by suspension culture assay; format: functional; outline: as §1
Erwinia amylovora [27] = test: Bactericidal activity against Erwinia amylovora 657 assessed as growth inhibition at pH 7.2 by suspension culture assay; format: functional; outline: as §1
Erwinia amylovora [28] = test: Bactericidal activity against Erwinia amylovora 627 assessed as growth inhibition at pH 7.2 by suspension culture assay; format: functional; outline: as §1
Erwinia amylovora [29] = test: Bactericidal activity against Erwinia amylovora 562 assessed as growth inhibition at pH 7.2 by suspension culture assay; format: functional; outline: as §1
Erwinia amylovora [30] = test: Bactericidal activity against Erwinia amylovora 513 assessed as growth inhibition at pH 7.2 by suspension culture assay; format: functional; outline: as §1
Erwinia amylovora [31] = test: Bactericidal activity against Erwinia amylovora bv.4 assessed as growth inhibition after 10 min; format: functional; conditions: bv.4, 10 min
Erwinia amylovora [32] = test: Bactericidal activity against mixture of two strains of Erwinia amylovora 295/93 and 763 inoculated in Malus x domestica cv. Gala flowers assessed as prevention of infection at 0.06% applied two times at 2 hr after bacterial exposure measured after 8 to 10 days by In vitro flower inoculation assay; format: functional, 295/93/763; outline: as §3

O=C1C(O)=C(C2=C(O)C(=O)c3ccccc3C2=O)C(=O)c2ccccc21
MIC (Erwinia amylovora [1]): inactive

COc1cc(O)c2c(c1)C(=O)c1cc(C)cc(O)c1C2=O
MIC (Erwinia amylovora [1]): inactive

O=C1c2ccccc2C(=O)c2c1cc(S(=O)(=O)O)c(O)c2O
MIC (Erwinia amylovora [1]): inactive

O=C1C=CC(=O)c2c(O)cccc21 [JUGLONE]
growth inhibition (GI) (Erwinia amylovora [2]): Active | growth inhibition (GI) (Erwinia amylovora [3]): Active | Activity [4]: Active | growth inhibition (GI) (Erwinia amylovora [5]): inactive | growth inhibition (GI) (Erwinia amylovora [6]): Active | growth inhibition (GI) (Erwinia amylovora [7]): inactive | Efficacy (Erwinia amylovora [8]): 67% | Activity (Erwinia amylovora [9]): Active | Activity (Erwinia amylovora [10]): Active | MIC (Escherichia coli): 1000 µM (≈ 174 µg/mL) | MIC (Pseudomonas fluorescens): > 1000 µM | MIC (Bacillus subtilis): 50 µM (≈ 8.71 µg/mL) | MIC [11]: 500 µM (≈ 87.1 µg/mL) | MIC (Erwinia piriflorinigrans): 500 µM (≈ 87.1 µg/mL) | MIC (Pantoea agglomerans): 500 µM (≈ 87.1 µg/mL) | MIC (Erwinia billingiae): 1000 µM (≈ 174 µg/mL) | MIC (Erwinia amylovora [12]): 10 µM (≈ 1.74 µg/mL) | MIC (Erwinia amylovora [13]): 20 µM (≈ 3.48 µg/mL) | MIC (Erwinia amylovora [14]): 10 µM (≈ 1.74 µg/mL) | MIC (Erwinia amylovora [15]): 5 µM (≈ 0.871 µg/mL) | MIC (Erwinia amylovora [16]): 2.5 µM (≈ 0.435 µg/mL) | growth inhibition (GI) (Erwinia amylovora [17]): inactive | MIC (Erwinia amylovora [1]): 10 µM (≈ 1.74 µg/mL) | MIC (Erwinia tasmaniensis): 500 µM (≈ 87.1 µg/mL) | MIC (Erwinia pyrifoliae): 20 µM (≈ 3.48 µg/mL) | MIC (Erwinia amylovora [18]): 10 µM (≈ 1.74 µg/mL) | MIC (Erwinia amylovora [19]): 10 µM (≈ 1.74 µg/mL) | MIC (Erwinia amylovora [20]): 20 µM (≈ 3.48 µg/mL) | MIC (Erwinia amylovora [21]): 10 µM (≈ 1.74 µg/mL) | MIC (Erwinia amylovora [22]): 20 µM (≈ 3.48 µg/mL) | MIC (Erwinia amylovora [23]): 20 µM (≈ 3.48 µg/mL) | MIC (Erwinia amylovora [24]): 10 µM (≈ 1.74 µg/mL) | MIC (Erwinia amylovora [25]): 10 µM (≈ 1.74 µg/mL) | MIC (Erwinia amylovora [26]): 10 µM (≈ 1.74 µg/mL) | MIC (Erwinia amylovora [27]): 10 µM (≈ 1.74 µg/mL) | MIC (Erwinia amylovora [28]): 20 µM (≈ 3.48 µg/mL) | MIC (Erwinia amylovora [29]): 10 µM (≈ 1.74 µg/mL) | MIC (Erwinia amylovora [30]): 10 µM (≈ 1.74 µg/mL)

O=C1c2ccccc2C(=O)c2ccccc21
MIC (Erwinia amylovora [1]): inactive

CC1=CC(=O)c2ccccc2C1=O [MENADIONE]
MIC (Erwinia amylovora [1]): 250 µM (≈ 43 µg/mL)

O=C1c2ccccc2C(=O)c2c1ccc(O)c2O
MIC (Erwinia amylovora [1]): inactive

CC1=CC(=O)c2c(O)cccc2C1=O [PLUMBAGIN]
MIC (Erwinia amylovora [1]): 100 µM (≈ 18.8 µg/mL)

O=C1C=CC(=O)c2c(O)ccc(O)c21 [NAPHTHAZALIN]
MIC (Erwinia amylovora [1]): 10 µM (≈ 1.9 µg/mL)

O=C(O)c1cc(O)c2c(c1)C(=O)c1cccc(O)c1C2=O
MIC (Erwinia amylovora [1]): inactive

Cc1cc(O)c2c(c1)C(=O)c1cc(O)cc(O)c1C2=O
MIC (Erwinia amylovora [1]): inactive

O=C1C=CC(=O)C=C1 [BENZOQUINONE]
MIC (Erwinia amylovora [31]): 10 µM (≈ 1.08 µg/mL) | MIC (Erwinia amylovora [1]): 100 µM (≈ 10.8 µg/mL)

O=C1c2cccc(O)c2C(=O)c2c(O)cc(CO)cc21
MIC (Erwinia amylovora [1]): inactive

O=C1C=C(O)C(=O)c2ccccc21 [LAWSONE]
MIC (Erwinia amylovora [1]): 2500 µM (≈ 435 µg/mL)

Cc1cc(O)c2c(c1)C(=O)c1cccc(O)c1C2=O
MIC (Erwinia amylovora [1]): inactive

CC(C)=CC[C@@H](O)C1=CC(=O)c2c(O)ccc(O)c2C1=O [SHIKONIN]
MIC (Erwinia amylovora [1]): 100 µM (≈ 28.8 µg/mL)

CN[C@@H]1[C@H](O[C@H]2[C@H](O[C@H]3[C@H](O)[C@@H](O)[C@H](N=C(N)N)[C@@H](O)[C@@H]3N=C(N)N)O[C@@H](C)[C@]2(O)C=O)O[C@@H](CO)[C@H](O)[C@H]1O [STREPTOMYCIN]
Efficacy (Erwinia amylovora [32]): 75% | MIC (Erwinia amylovora [1]): 10 µM (≈ 5.82 µg/mL)

CC1=C(C)C(=O)C(C)=C(C)C1=O
MIC (Erwinia amylovora [1]): inactive
